Measured values as given in ChEMBL document CHEMBL1143049, “Preparation, biological activity and endogenous occurrence of N6-benzyladenosines” (Bioorg Med Chem, 2007).

Assays:
G-361 = assay: Antitumor activity against human G361 cells after 72 hrs by Calcein AM assay; assay type: functional, cell-based; settings: G-361, 72 h
In short: (§1)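 Cells grown in DMEM at 37 °C under 5% CO2. Compounds added after 12 h preincubation in 96-well plates, final 0.5-170 μM, with 0.6% final DMSO, then 72 h exposure. Viable cells stained with Calcein AM for 1 h and read at 485/538 nm. IC50 (concentration lethal to 50% of cells) taken from dose-response curves. Run in quadruplicate.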

Amaranthus = assay: Cytokinin activity in Amaranthus cotyledons assessed as dark induction of betacyanin synthesis at 0.1 mmol/L relative to 6-Benzylaminopurine; assay type: functional
In short: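 Dark induction of betacyanin in excised Amaranthus cotyledons. DMSO stock brought to 10^-3 M in water, diluted into assay medium (DMSO ≤0.2%). Tested over 10^-4 to 10^-8 M, five replicates per concentration, assay repeated at least three times. Response at the optimal concentration expressed relative to BAP at its optimum (set to 100).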

HOS = assay: Antitumor activity against human HOS cells after 72 hrs by Calcein AM assay; assay type: functional, cell-based; in short: as §1
K562 = assay: Antitumor activity against human K562 cells after 72 hrs by Calcein AM assay; assay type: functional, cell-based; settings: K562, 72 h; in short: as §1
[1] = Antitumor activity against human MCF cells after 72 hrs by Calcein AM assay; assay type: functional, cell-based; in short: as §1
[2] = Cytotoxicity against mouse NIH 3T3 cells after 72 hrs by Calcein AM assay; assay type: cell-based; settings: NIH3T3, 72 h; in short: as §1
Triticum aestivum = assay: Cytokinin activity in wheat assessed as retention of chlorophyll in excised wheat leaves at 0.1 mmol/L relative to 6-Benzylaminopurine by senescence assay; assay type: functional
In short: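 Senescence assay measuring chlorophyll retention in excised wheat leaves. DMSO stocks brought to 10^-3 M with water, then diluted in assay medium to a final DMSO of at most 0.2%. Concentrations 10^-4 to 10^-8 M, quintuplicate, repeated at least three times. Response at the optimal concentration normalised to BAP optimum = 100.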

Nicotiana tabacum [3] = assay: Cytokinin activity in tobacco assessed as stimulation of callus growth at 1 umol/L relative to 6-Benzylaminopurine; assay type: functional
In short: (§2)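 Stimulation of tobacco callus growth. Compounds dissolved in DMSO, brought to 10^-3 M in water and diluted into medium (DMSO ≤0.2%). Range 10^-4 to 10^-8 M, five replicates per concentration, at least three independent repeats. Activity at the optimal concentration given relative to BAP's optimal response, taken as 100.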

CCRF-CEM = assay: Antitumor activity against human CEM cells after 72 hrs by Calcein AM assay; assay type: functional, cell-based; in short: as §1
HL-60 = assay: Antitumor activity against human HL60 cells after 72 hrs by Calcein AM assay; assay type: functional, cell-based; settings: HL-60, 72 h; in short: as §1
B16 = assay: Antitumor activity against mouse B16 cells after 72 hrs by Calcein AM assay; assay type: functional, cell-based; settings: B16, 72 h; in short: as §1
Nicotiana tabacum [4] = assay: Cytokinin activity in tobacco assessed as stimulation of callus growth at 0.01 mmol/L relative to 6-Benzylaminopurine; assay type: functional; in short: as §2

SMILES | IC50 (G-361) | Activity (Amaranthus) | IC50 (HOS) | IC50 (K562) | IC50 [1] | IC50 [2] | Activity (Triticum aestivum) | Activity (Nicotiana tabacum [3]) | IC50 (CCRF-CEM) | IC50 (HL-60) | IC50 (B16) | Activity (Nicotiana tabacum [4]) | Activity (Nicotiana tabacum [3]; in the assay text read “at 10 umol/L” for “at 1 umol/L”)
COc1cc(O)cc(OC)c1CNc1ncnc2c1ncn2[C@@H]1O[C@H](CO)[C@@H](O)[C@H]1O | > 167 µM | 7% | > 167 µM | > 167 µM | > 167 µM |  |  |  |  |  |  |  | 
Cc1ccccc1CNc1ncnc2c1ncn2[C@@H]1O[C@H](CO)[C@@H](O)[C@H]1O [METRIFUDIL] | > 167 µM | 99% | > 167 µM | > 167 µM | > 167 µM | > 167 µM | 141% | 98% | 14 µM | 3.3 µM |  |  | 
OC[C@H]1O[C@@H](n2cnc3c(NCc4ccc(F)c(Cl)c4)ncnc32)[C@H](O)[C@@H]1O | > 167 µM | 82% | > 167 µM | 5.5 µM | > 167 µM | > 167 µM | 156% | 87% | 3.4 µM | 3.5 µM | 167 µM |  | 
OC[C@H]1O[C@@H](n2cnc3c(NCc4cccc(O)c4O)ncnc32)[C@H](O)[C@@H]1O | 16.9 µM | 24% | > 167 µM | 25.8 µM | 5.2 µM |  | 7% |  |  |  |  |  | 
OC[C@H]1O[C@@H](n2cnc3c(NCc4ccc(F)cc4F)ncnc32)[C@H](O)[C@@H]1O | > 167 µM | 88% | > 167 µM | 9.6 µM | > 167 µM | > 167 µM | 171% | 96% | 7.1 µM | 3.4 µM | > 167 µM |  | 
OC[C@H]1O[C@@H](n2cnc3c(NCc4cccc(OC(F)(F)F)c4)ncnc32)[C@H](O)[C@@H]1O | > 167 µM | 104% | > 167 µM | > 167 µM | > 167 µM |  | 90% | 86% |  |  |  |  | 
OC[C@H]1O[C@@H](n2cnc3c(NCc4ccc(Br)cc4)ncnc32)[C@H](O)[C@@H]1O | > 167 µM | 30% | > 167 µM | 68.2 µM | > 167 µM | > 167 µM | 76% | 16% | 20.6 µM | 47.4 µM | > 167 µM |  | 
OC[C@H]1O[C@@H](n2cnc3c(NCc4cccc(I)c4)ncnc32)[C@H](O)[C@@H]1O |  | 102% |  |  |  |  | 58% | 45% |  |  |  |  | 
COc1ccc(CNc2ncnc3c2ncn3[C@@H]2O[C@H](CO)[C@@H](O)[C@H]2O)c(OC)c1 |  | 3% | > 167 µM | > 167 µM | > 167 µM |  | 30% |  | > 167 µM | 39 µM |  | 5% | 
COc1ccc(CNc2ncnc3c2ncn3C2OC(CO)[C@@H](O)[C@H]2O)c(O)c1 (stereo partly drawn) |  | 0% | > 167 µM | 80.8 µM | 2.2 µM |  | 22% |  | 12.8 µM |  |  |  | 
COc1cc(CNc2ncnc3c2ncn3[C@@H]2O[C@H](CO)[C@@H](O)[C@H]2O)cc(OC)c1O | > 167 µM |  | > 167 µM | > 167 µM | > 167 µM |  |  |  |  |  |  |  | 
Cc1cccc(CNc2ncnc3c2ncn3[C@@H]2O[C@H](CO)[C@@H](O)[C@H]2O)c1O | > 167 µM | 55% | > 167 µM | 18 µM | 6.9 µM |  |  |  | 0.9 µM | 15 µM | > 167 µM | 5% | 
COc1ccc(CNc2ncnc3c2ncn3[C@@H]2O[C@H](CO)[C@@H](O)[C@H]2O)cc1O |  | 24% |  | > 167 µM | > 167 µM | > 167 µM | 19% |  | > 167 µM | > 167 µM |  |  | 
OC[C@H]1O[C@@H](n2cnc3c(NCc4cc(F)cc(F)c4)ncnc32)C(O)C1O (stereo partly drawn) | > 167 µM | 110% |  | > 167 µM | > 167 µM | > 167 µM | 195% | 95% | 24.5 µM | 9.1 µM | > 167 µM |  | 
OC[C@H]1O[C@@H](n2cnc3c(NCc4ccccc4C(F)(F)F)ncnc32)C(O)C1O (stereo partly drawn) | > 167 µM | 121% | > 167 µM | > 167 µM | > 167 µM |  | 40% |  |  |  |  |  | 
COc1cccc(CNc2ncnc3c2ncn3[C@@H]2O[C@H](CO)[C@@H](O)[C@H]2O)c1OC |  | 21% | > 167 µM | > 167 µM | > 167 µM |  | 106% | 5% | > 167 µM | > 167 µM |  |  | 
Cc1ccc(CNc2ncnc3c2ncn3[C@@H]2O[C@H](CO)[C@@H](O)[C@H]2O)cc1 |  | 49% | > 167 µM | > 167 µM | > 167 µM | > 167 µM | 54.5% | 35% | > 167 µM | > 167 µM |  |  | 
COc1cc(CNc2ncnc3c2ncn3[C@@H]2O[C@H](CO)[C@@H](O)[C@H]2O)cc(OC)c1 |  | 2% |  | > 167 µM | > 167 µM |  | 47% | 11% | > 167 µM | 20.2 µM |  |  | 
COc1cccc(OC)c1CNc1ncnc2c1ncn2[C@@H]1O[C@H](CO)[C@@H](O)[C@H]1O |  | 54% |  |  |  |  | 68% |  |  |  |  |  | 
OC[C@H]1O[C@@H](n2cnc3c(NCc4ccc(OC(F)(F)F)cc4)ncnc32)[C@H](O)[C@@H]1O | > 167 µM | 21% | > 167 µM | > 167 µM | > 167 µM |  | 3% |  |  |  |  |  | 
OC[C@H]1O[C@@H](n2cnc3c(NCc4ccccc4OC(F)F)ncnc32)[C@H](O)[C@@H]1O | > 167 µM | 81% | > 167 µM | > 167 µM | > 167 µM |  | 180% |  |  |  |  | 89% | 
COc1cccc(CNc2ncnc3c2ncn3[C@@H]2O[C@H](CO)[C@@H](O)[C@H]2O)c1O | 148 µM | 18% | > 167 µM | 27.9 µM | 20.2 µM | > 167 µM | 10% |  | 0.3 µM | 0.15 µM | > 167 µM |  | 
OC[C@H]1O[C@@H](n2cnc3c(NCc4ccc(Cl)c(Cl)c4)ncnc32)[C@H](O)[C@@H]1O | 145 µM | 68% | > 167 µM | 10.8 µM | 88.8 µM |  | 151% | 17% | 3.8 µM | 2 µM | > 167 µM |  | 
OC[C@H]1O[C@@H](n2cnc3c(NCc4ccc(C(F)(F)F)cc4)ncnc32)[C@H](O)[C@@H]1O | > 167 µM | 14% | > 167 µM | > 167 µM | > 167 µM |  | 52% |  |  |  |  |  | 
OC[C@H]1O[C@@H](n2cnc3c(NCc4cccc(C(F)(F)F)c4)ncnc32)[C@H](O)[C@@H]1O | > 167 µM | 93% | > 167 µM | > 167 µM | > 167 µM |  | 95% | 85% |  |  |  |  | 
OC[C@H]1O[C@@H](n2cnc3c(NCc4c(F)ccc(F)c4F)ncnc32)[C@H](O)[C@@H]1O | > 167 µM | 94% |  | > 167 µM | > 167 µM |  | 133% |  | 90.3 µM | 13 µM | > 167 µM |  | 92%
OC[C@H]1O[C@@H](n2cnc3c(NCc4ccccc4OC(F)(F)F)ncnc32)[C@H](O)[C@@H]1O | > 167 µM | 78% | > 167 µM | 81.4 µM | > 167 µM |  | 61% |  | > 167 µM | > 167 µM | > 167 µM |  | 
OC[C@H]1O[C@@H](n2cnc3c(NCc4cc(F)c(F)cc4F)ncnc32)[C@H](O)[C@@H]1O |  | 120% |  |  |  |  | 99% |  |  |  |  | 95% | 
OC[C@H]1O[C@@H](n2cnc3c(NCc4cc(O)cc(O)c4)ncnc32)[C@H](O)[C@@H]1O | > 167 µM | 31% | > 167 µM | > 167 µM | > 167 µM |  | 96% |  |  |  |  |  | 
